Data published in ChEMBL document CHEMBL4052633, “Cinnamoylated chloroquine analogues: A new structural class of antimalarial agents” (Eur J Med Chem, 2017).

Assays:
[1] = system: Vero; test: (§1) Cytotoxicity against African green monkey Vero cells after 72 hrs by MTT assay; assay type: cell-based; conditions: chlorocebus sabaeus, vero, 72 h
How it was run: (§2)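 Vero monkey kidney cells were exposed to a dilution series of test agents for 72 hour, with MTT as the detection reagent (modified Mosmann method). CC50 was derived by nonlinear regression of dose-response curves. Triplicate experiments.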

[2] = Selectivity index, ratio of CC50 for African green monkey Vero cells to IC50 for chloroquine sensitive Plasmodium falciparum 3D7; assay type: toxicity; conditions: for Ratio CC50/IC50: vero; for selectivity ratio: Vero cells, read-out: Ratio CC50/IC50
How it was run: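 SI was computed as Vero CC50 (72 hour MTT, nonlinear regression) divided by the 3D7 IC50. SYBR Green-I lysis buffer was added for 1 hour, and fluorescence was read at 485/530 nm. Logit regression gave IC50.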

[3] = as §1; assay type: cell-based; conditions: chlorocebus sabaeus, Vero cells; how it was run: as §2
[4] = system: Plasmodium falciparum; test: Antimalarial activity against chloroquine sensitive Plasmodium falciparum 3D7 after 72 hrs by SYBR green 1 dye based fluorescence assay; assay type: functional
How it was run: (§3)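 Compounds dissolved in DMSO at 5 mg/mL (stock), then two-fold serial dilutions. Lysis buffer with 2x SYBR Green-I was added for 1 h at 37 °C. Fluorescence read at 485/530 nm. IC50 by logit regression of dose-response curves, triplicate.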

[5] = system: Plasmodium falciparum; test: Antimalarial activity against chloroquine resistant Plasmodium falciparum K1 after 72 hrs by SYBR green 1 dye based fluorescence assay; assay type: functional; how it was run: as §3
[6] = Plasmodium falciparum, 3D7, 72 h, read-out: IC50
[7] = Plasmodium falciparum, K1, 72 h, read-out: IC50

Row | Compound | CC50 [1] | Ratio CC50/IC50 [2] | CC50 at 72 h [3] | IC50 [4, 6] | IC50 [5, 7] | selectivity ratio [2] | IC50 [4] | IC50 [5]
1 | COc1cc(/C=C/C(=O)c2ccc(OCC3CO3)cc2)cc(OC)c1OC (stereo unspecified) | Non-Toxic | Not Active |  |  |  |  |  | 
2 | O=C(/C=C/c1ccc(Cl)cc1)NCCNc1ccnc2cc(Cl)ccc12 |  |  | 6.93 µM | 0.0194 µM | 0.0441 µM | 357 |  | 
3 | COc1ccc(/C=C/C(=O)c2ccc(OCC(O)CNCCNc3ccnc4cc(Cl)ccc34)cc2)cc1OC (stereo unspecified) |  |  | 10.2 µM | 0.0799 µM | 0.229 µM | 128 |  | 
4 | COc1cc(/C=C/C(=O)c2ccccc2OCC(=O)NCCNc2ccnc3cc(Cl)ccc23)cc(OC)c1OC |  |  | 3.92 µM | 0.0691 µM | 0.224 µM | 56.7 |  | 
5 | COc1cc(OC)c(OC)cc1/C=C/C(=O)c1ccccc1OCC(=O)NCCNc1ccnc2cc(Cl)ccc12 |  |  | 12.2 µM | 0.0941 µM | 0.161 µM | 130 |  | 
6 | COc1ccc(/C=C/C(=O)NCCNc2ccnc3cc(Cl)ccc23)cc1 |  |  | 20.6 µM | 0.0134 µM | 0.0594 µM | 1530 |  | 
7 | O=C(/C=C/c1ccco1)NCCNc1ccnc2cc(Cl)ccc12 |  |  | 629 µM | 0.094 µM | 0.101 µM | 6700 |  | 
8 | COc1ccc(/C=C/C(=O)c2ccc(OCC(O)CNCCNc3ccnc4cc(Cl)ccc34)cc2)cc1 (stereo unspecified) |  |  | 8.03 µM | 0.0473 µM | 0.9 µM | 170 |  | 
9 | COc1cc(OC)c(OC)cc1/C=C/C(=O)NCCNc1ccnc2cc(Cl)ccc12 |  |  | 16.1 µM | 0.0213 µM | 0.143 µM | 756 |  | 
10 | COc1ccc(/C=C/C(=O)c2ccccc2OCC(=O)NCCNc2ccnc3cc(Cl)ccc23)cc1 |  |  | 25 µM | 0.134 µM | 0.148 µM | 186 |  | 
11 | Cc1ccc(/C=C/C(=O)NCCNc2ccnc3cc(Cl)ccc23)cc1 |  |  | 4 µM | 0.022 µM | 0.048 µM | 182 |  | 
12 | COc1cc(/C=C/C(=O)c2ccc(OCC(O)CNCCNc3ccnc4cc(Cl)ccc34)cc2)cc(OC)c1OC (stereo unspecified) |  |  | 1.91 µM | 0.0135 µM | 0.8 µM | 142 |  | 
13 | COc1ccc(/C=C/C(=O)c2ccccc2OCC(=O)NCCNc2ccnc3cc(Cl)ccc23)cc1OC |  |  | 5.31 µM | 0.0961 µM | 0.134 µM | 55.3 |  | 
14 | O=C(COc1ccccc1C(=O)/C=C/c1ccc(Cl)cc1)NCCNc1ccnc2cc(Cl)ccc12 |  |  | 4.98 µM | 0.255 µM | 0.253 µM | 19.5 |  | 
15 | COc1cc(/C=C/C(=O)c2ccc(OCC(O)CNc3ccc4c(c3)OCO4)cc2)cc(OC)c1OC (stereo unspecified) | Non-Toxic | Not Active |  |  |  |  | Not Active | Not Active
16 | COc1ccc(/C=C/C(=O)NCCNc2ccnc3cc(Cl)ccc23)cc1OC |  |  | 5.6 µM | 0.0142 µM | 0.157 µM | 396 |  | 
17 | CC(=O)c1ccccc1OCC(=O)NCCNc1ccnc2cc(Cl)ccc12 |  |  | 106 µM | 0.0104 µM | 1.3 µM | 10200 |  | 
